This is an account of results in ChEMBL document CHEMBL1124191, “Design of rat renin inhibitory peptides” (J Med Chem, 1988).

*1 amine or outer side, *2 acyl side, *3 side chain or, on linkers, in order; H or OH if unused. Where a SMILES comes first, the peptide text is derived from it. [ ]: non-standard residue; d: D form. Ahppa(3S,4S) = O=C(C[C@H](O)[C@H](Cc1ccccc1)N[*:1])[*:2]; ACHPA = O=C(C[C@H](O)[C@H](CC1CCCCC1)N[*:1])[*:2]; 1Nal = N[C@@H](Cc1cccc2ccccc12)C(=O)O; Sta = CC(C)C[C@H](N)[C@@H](O)CC(=O)O; Cha = N[C@@H](CC1CCCCC1)C(=O)O; Chg = N[C@H](C(=O)O)C1CCCCC1; Tle = CC(C)(C)[C@H](N)C(=O)O

The target of the test is T1, Renin (Rattus norvegicus, UniProt P08424).
T1 sequence (P08424 whole entry): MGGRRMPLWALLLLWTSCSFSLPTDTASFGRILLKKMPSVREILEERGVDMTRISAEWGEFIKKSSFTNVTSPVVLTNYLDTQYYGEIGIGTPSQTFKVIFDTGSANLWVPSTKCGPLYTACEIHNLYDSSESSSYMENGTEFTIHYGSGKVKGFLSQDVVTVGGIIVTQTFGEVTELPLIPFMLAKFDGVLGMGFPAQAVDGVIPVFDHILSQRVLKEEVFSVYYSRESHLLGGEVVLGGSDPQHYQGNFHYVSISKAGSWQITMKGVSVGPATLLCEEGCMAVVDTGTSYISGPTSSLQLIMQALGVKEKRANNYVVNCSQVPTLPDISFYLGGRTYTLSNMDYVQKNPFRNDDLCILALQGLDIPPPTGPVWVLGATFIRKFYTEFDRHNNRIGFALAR
The experiment in a line: Inhibitory activity against rat plasma renin in vitro. It counts as cell-free. The method in brief:
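Pooled EDTA rat plasma with added PMSF 5 mM, 8-hydroxyquinoline 3 mM and extra EDTA 5 mM, at pH 7.4, mixed with serial 1:10 peptide dilutions (Tris/DMSO), split, and incubated 1 h at 37 and 0 °C.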
Take `CC(=O)N[C@H](C(=O)N1CCC[C@H]1C(=O)N[C@@H](Cc1ccccc1)C(=O)N[C@H](C(=O)N[C@@H](CC(C)C)[C@@H](O)CC(=O)N[C@@H](CC(C)C)C(=O)N[C@@H](Cc1ccccc1)C(N)=O)C(C)C)C1CCCCC1` (Ac-[Chg]PFV[Sta]LF-NH2): the 50% inhibitory concentration (IC50) (usually the concentration needed to halve the response being measured) came to 0.28 µM. Turning to `CC[C@H](C)[C@H](NC(=O)C[C@H](O)[C@H](CC1CCCCC1)NC(=O)[C@H](Cc1c[nH]cn1)NC(=O)[C@H](Cc1ccccc1)NC(=O)[C@@H]1CCCN1C(=O)[C@H](Cc1c[nH]cn1)NC(=O)[C@@H]1CCCN1)C(=O)N[C@@H](Cc1ccccc1)C(N)=O` (H-PHPFH[ACHPA]IF-NH2), it took 0.065 µM to reach half-maximal inhibition (IC50).

With `CC(=O)N[C@@H](Cc1cnc[nH]1)C(=O)N1CCC[C@H]1C(=O)N[C@@H](Cc1ccccc1)C(=O)N[C@@H](CC(C)C)C(=O)N[C@@H](CC(C)C)[C@@H](O)CC(=O)N[C@@H](CC(C)C)C(=O)N[C@@H](Cc1ccccc1)C(N)=O`, the IC50 amounted to 0.31 µM. As for `CC(=O)N[C@@H](Cc1cnc[nH]1)C(=O)N1CCC[C@H]1C(=O)N[C@@H](Cc1ccccc1)C(=O)N[C@@H](Cc1cnc[nH]1)C(=O)N[C@@H](CC(C)C)[C@@H](O)CC(=O)N[C@@H](CC(C)C)C(=O)N[C@H](C(N)=O)C(C)C` (Ac-HPFH[Sta]LV-NH2), the half-maximal inhibitory concentration (IC50) amounted to 0.27 µM. The compound `CC[C@H](C)[C@H](NC(=O)[C@H](Cc1ccccc1)NC(=O)[C@@H]1CCCN1C(=O)[C@H](Cc1cnc[nH]1)NC(C)=O)C(=O)N[C@@H](Cc1ccccc1)[C@@H](O)CC(=O)N[C@@H](CC(C)C)C(=O)N[C@@H](Cc1ccccc1)C(N)=O` (Ac-HPFI[Ahppa(3S,4S)]LF-NH2) displayed an IC50 of 1.27 µM.

On to `CC(=O)N[C@@H](Cc1c[nH]cn1)C(=O)N1CCC[C@H]1C(=O)N[C@@H](Cc1cccc2ccccc12)C(=O)N[C@@H](Cc1c[nH]cn1)C(=O)N[C@@H](CC(C)C)[C@@H](O)CC(=O)N[C@@H](CC(C)C)C(=O)N[C@@H](Cc1ccccc1)C(N)=O` (Ac-HP[1Nal]H[Sta]LF-NH2), for which the midpoint of inhibition, the IC50, lay at 0.22 µM.

The compound `CC(=O)N[C@@H](Cc1c[nH]cn1)C(=O)N1CCC[C@H]1C(=O)N[C@@H](Cc1ccccc1)C(=O)N[C@@H](Cc1c[nH]cn1)C(=O)N[C@@H](CC(C)C)[C@@H](O)CC(=O)N[C@@H](CC1CCCCC1)C(=O)N[C@@H](Cc1ccccc1)C(N)=O` (Ac-HPFH[Sta][Cha]F-NH2) displayed an IC50 of 2.7 µM. The compound `CC(=O)N[C@@H](Cc1c[nH]cn1)C(=O)N1CCC[C@H]1C(=O)N[C@@H](Cc1ccccc1)C(=O)N[C@@H](Cc1c[nH]cn1)C(=O)N[C@@H](CC(C)C)[C@@H](O)CC(=O)N[C@H](C(=O)N[C@@H](Cc1ccccc1)C(N)=O)C(C)C` (Ac-HPFH[Sta]VF-NH2) gave a concentration for half-maximal inhibition (IC50) of 2.8 µM. `CC(C)C[C@H](NC(=O)[C@H](Cc1c[nH]cn1)NC(=O)[C@H](Cc1ccccc1)NC(=O)[C@@H]1CCCN1C(=O)[C@H](Cc1c[nH]cn1)NC(=O)[C@@H]1CCCN1)[C@@H](O)CC(=O)N[C@@H](Cc1ccc(O)cc1)C(=O)N[C@@H](Cc1ccc(O)cc1)C(=O)N[C@@H](CO)C(=O)N[C@@H](CCCCN)C(N)=O` (H-PHPFH[Sta]YYSK-NH2) came in with an IC50 of 7.9 µM. In the case of `CC(=O)N[C@@H](Cc1cnc[nH]1)C(=O)N1CCC[C@H]1C(=O)N[C@@H](Cc1ccccc1)C(=O)N[C@H](C(=O)N[C@@H](CC1CCCCC1)[C@@H](O)CC(=O)N[C@@H](CC(C)C)C(=O)N[C@@H](Cc1ccccc1)C(N)=O)C(C)C`, 0.033 µM corresponded to half-maximal inhibition (IC50).

Regarding `CC(=O)N[C@@H](Cc1cnc[nH]1)C(=O)N1CCC[C@H]1C(=O)N[C@@H](Cc1c[nH]c2ccccc12)C(=O)N[C@@H](Cc1cnc[nH]1)C(=O)N[C@@H](CC(C)C)[C@@H](O)CC(=O)N[C@@H](CC(C)C)C(=O)N[C@@H](Cc1ccccc1)C(N)=O` (Ac-HPWH[Sta]LF-NH2), the half-maximal inhibitory concentration (IC50) was found to be 0.24 µM. `CC(=O)N[C@@H](Cc1c[nH]cn1)C(=O)N1CCC[C@H]1C(=O)N[C@H](CC(C)C)C(=O)N[C@@H](Cc1c[nH]cn1)C(=O)N[C@@H](CC(C)C)[C@@H](O)CC(=O)N[C@@H](CC(C)C)C(=O)N[C@@H](Cc1ccccc1)C(N)=O` registered an IC50 of about 1000 µM. In the case of `CC(C)C[C@H](NC(=O)C[C@H](O)[C@H](CC(C)C)NC(=O)[C@H](Cc1c[nH]cn1)NC(=O)[C@H](Cc1ccccc1)NC(=O)[C@@H]1CCCN1C(=O)[C@H](Cc1c[nH]cn1)NC(=O)[C@@H]1CCCN1)C(=O)N[C@@H](Cc1ccc(O)cc1)C(=O)N[C@@H](Cc1ccc(O)cc1)C(N)=O` (H-PHPFH[Sta]LYY-NH2), the half-inhibitory concentration (IC50) was 0.775 µM. With `COc1ccc(C[C@H](NC(C)=O)C(=O)N2CCC[C@H]2C(=O)N[C@@H](Cc2ccccc2)C(=O)N[C@H](C(=O)N[C@@H](CC(C)C)[C@@H](O)CC(=O)N[C@@H](CC(C)C)C(=O)N[C@@H](Cc2ccccc2)C(N)=O)C(C)C)cc1` (Ac-Y(Me)PFV[Sta]LF-NH2), it took 0.034 µM to reach half-maximal inhibition (IC50). In turn, `CC(=O)N[C@@H](Cc1ccccc1)C(=O)N1CCC[C@H]1C(=O)N[C@@H](Cc1ccccc1)C(=O)N[C@H](C(=O)N[C@@H](CC(C)C)[C@@H](O)CC(=O)N[C@@H](CC(C)C)C(=O)N[C@@H](Cc1ccccc1)C(N)=O)C(C)C` (Ac-FPFV[Sta]LF-NH2) came in with a 50% inhibitory concentration (IC50) of 0.042 µM. To `CC(=O)N[C@@H](Cc1c[nH]cn1)C(=O)N1CCC[C@@H]1C(=O)N[C@H](C)C(=O)N[C@@H](Cc1c[nH]cn1)C(=O)N[C@@H](CC(C)C)[C@@H](O)CC(=O)N[C@@H](CC(C)C)C(=O)N[C@@H](Cc1ccccc1)C(N)=O` belongs about 1000 µM; to `CC(C)C[C@H](NC(=O)[C@H](Cc1c[nH]cn1)NC(=O)[C@H](Cc1ccccc1)NC(=O)[C@@H]1CCCN1C(=O)[C@H](Cc1c[nH]cn1)NC(=O)[C@@H]1CCCN1)[C@@H](O)CC(=O)N[C@H](C(=O)N[C@H](C(N)=O)[C@@H](C)O)[C@@H](C)O` (H-PHPFH[Sta]TT-NH2), 105 µM. Turning to `CC(C)C[C@H](NC(=O)C[C@H](O)[C@H](CC(C)C)NC(=O)[C@H](Cc1cnc[nH]1)NC(=O)[C@H](Cc1ccccc1)NC(=O)[C@@H]1CCCN1C(=O)[C@H](Cc1cnc[nH]1)NC(=O)[C@@H]1CCCN1)C(=O)N[C@@H](Cc1ccccc1)C(N)=O` (H-PHPFH[Sta]LF-NH2), the IC50 turned out to be 0.24 µM. `CC(=O)N[C@@H](Cc1c[nH]cn1)C(=O)N1CCC[C@H]1C(=O)N[C@@H](Cc1ccccc1)C(=O)N[C@H](C(=O)N[C@@H](CC(C)C)[C@@H](O)CC(=O)N[C@@H](CC(C)C)C(=O)N[C@@H](Cc1ccccc1)C(N)=O)C(C)C` gave an IC50 of 0.03 µM. In the case of `CC(=O)N[C@@H](Cc1c[nH]cn1)C(=O)N1CCC[C@@H]1C(=O)N[C@@H](Cc1ccccc1)C(=O)N[C@H](C)C(=O)N[C@@H](CC(C)C)[C@@H](O)CC(=O)N[C@@H](CC(C)C)C(=O)N[C@@H](Cc1ccccc1)C(N)=O`, the IC50 was about 1000 µM. To `CC(=O)N[C@@H](Cc1cnc[nH]1)C(=O)N1CCC[C@H]1C(=O)N[C@@H](CC1CCCCC1)C(=O)N[C@@H](Cc1cnc[nH]1)C(=O)N[C@@H](CC(C)C)[C@@H](O)CC(=O)N[C@@H](CC(C)C)C(=O)N[C@@H](Cc1ccccc1)C(N)=O` (Ac-HP[Cha]H[Sta]LF-NH2) belongs 0.65 µM. In the case of `CC[C@H](C)[C@H](NC(=O)C[C@H](O)[C@H](CC(C)C)NC(=O)[C@H](Cc1c[nH]cn1)NC(=O)[C@H](Cc1ccccc1)NC(=O)[C@@H]1CCCN1C(=O)[C@H](Cc1c[nH]cn1)NC(=O)[C@@H]1CCCN1)C(=O)N[C@@H](Cc1ccccc1)C(N)=O` (H-PHPFH[Sta]IF-NH2) it was 10 µM; in that of `CC(=O)N[C@@H](Cc1c[nH]cn1)C(=O)N1CCC[C@H]1C(=O)N[C@@H](Cc1ccccc1)C(=O)N[C@H](CC(C)C)C(=O)N[C@@H](CC(C)C)[C@@H](O)CC(=O)N[C@@H](CC(C)C)C(=O)N[C@@H](Cc1ccccc1)C(N)=O`, about 1000 µM; in that of `CC(=O)N[C@@H](Cc1cnc[nH]1)C(=O)N1CCC[C@H]1C(=O)N[C@@H](Cc1ccccc1)C(=O)N[C@@H](Cc1cnc[nH]1)C(=O)N[C@@H](CC(C)C)[C@@H](O)CC(=O)N[C@H](C(=O)N[C@@H](Cc1ccccc1)C(N)=O)C(C)(C)C` (Ac-HPFH[Sta][Tle]F-NH2), 1.9 µM.

As for `CC(=O)N[C@@H](Cc1cnc[nH]1)C(=O)N1CCC[C@H]1C(=O)N[C@@H](Cc1ccccc1)C(=O)N[C@@H](Cc1cnc[nH]1)C(=O)N[C@@H](CC(C)C)[C@@H](O)CC(=O)N[C@@H](CC(C)C)C(=O)N[C@@H](Cc1ccccc1)C(N)=O`, 0.21 µM corresponded to half-maximal inhibition (IC50). The compound `CC(C)C[C@H](NC(=O)[C@H](Cc1cnc[nH]1)NC(=O)[C@H](Cc1ccccc1)NC(=O)[C@@H]1CCCN1C(=O)[C@H](Cc1cnc[nH]1)NC(=O)[C@@H]1CCCN1)[C@@H](O)CC(=O)N[C@@H](Cc1ccc(O)cc1)C(=O)N[C@@H](Cc1ccc(O)cc1)C(N)=O` (H-PHPFH[Sta]YY-NH2) came in with a half-maximal inhibitory concentration (IC50) of 1.6 µM.

Take `CC(C)C[C@H](NC(=O)[C@H](Cc1cnc[nH]1)NC(=O)[C@H](Cc1ccccc1)NC(=O)[C@@H]1CCCN1C(=O)[C@H](Cc1cnc[nH]1)NC(=O)[C@@H]1CCCN1)[C@@H](O)CC(=O)N[C@@H](Cc1ccc(O)cc1)C(=O)N[C@@H](Cc1ccc(O)cc1)C(=O)N[C@@H](CCCCN)C(N)=O` (H-PHPFH[Sta]YYK-NH2): the IC50 is 35 µM.

The compound `CC(=O)N[C@@H](Cc1cccc2ccccc12)C(=O)N1CCC[C@H]1C(=O)N[C@@H](Cc1ccccc1)C(=O)N[C@H](C(=O)N[C@@H](CC(C)C)[C@@H](O)CC(=O)N[C@@H](CC(C)C)C(=O)N[C@@H](Cc1ccccc1)C(N)=O)C(C)C` (Ac-[1Nal]PFV[Sta]LF-NH2) came in with an IC50 of 0.05 µM. For `CC(=O)N[C@@H](Cc1cnc[nH]1)C(=O)N1CCC[C@H]1C(=O)N[C@@H](Cc1ccccc1)C(=O)N[C@H](C(=O)N[C@@H](CC(C)C)[C@@H](O)CC(=O)N[C@@H](CC(C)C)C(=O)N[C@@H](Cc1ccccc1)C(N)=O)C1CCCCC1` (Ac-HPF[Chg][Sta]LF-NH2), the IC50 stood at 2.5 µM.
